# Screens deposited in PubChem BioAssay by several laboratories.
# Compounds with a hit are over-represented: about 2.8% of the library has one in this group of screens.
# NPY-Y1 PAM-ag – potentiators or agonists of human neuropeptide Y receptor Y1 | AID 1304 | 220,000 compounds, 0.37% hits | activation, % at 3.6 µM | NPY-Y1 expressing cells, potentiator/agonist activation; in the data active = activation above about 33%, passing the limit was not always enough;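 note: cells stimulated with NPY at EC10 then isoproterenol at EC100; 0% = low agonist plus stimulus and 100% = saturating agonist plus stimulus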
# Target sequence (P25929 whole entry, looked up): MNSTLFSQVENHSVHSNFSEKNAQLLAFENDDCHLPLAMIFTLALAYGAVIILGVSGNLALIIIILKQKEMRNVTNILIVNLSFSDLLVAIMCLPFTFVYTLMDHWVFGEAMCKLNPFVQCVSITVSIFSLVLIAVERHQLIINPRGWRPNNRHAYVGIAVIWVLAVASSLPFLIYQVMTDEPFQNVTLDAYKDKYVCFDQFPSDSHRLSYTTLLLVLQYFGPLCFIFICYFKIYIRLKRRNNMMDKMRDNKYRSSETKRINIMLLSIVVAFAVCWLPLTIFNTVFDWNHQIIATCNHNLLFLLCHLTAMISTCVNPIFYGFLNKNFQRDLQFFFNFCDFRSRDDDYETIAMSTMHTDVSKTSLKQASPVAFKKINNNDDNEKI
# NPY Y2 blocker – blocks the human neuropeptide Y Y2 receptor; P49146; NPY-Y2 expressing cells, antagonist mode; inhibition, % at 2.7 µM; 140,000 compounds, 0.99% hits; AID 793; in the data active = inhibition above about 17%;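 note: 0% = vehicle with agonist challenge and 100% = reference antagonist with challenge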
# EP2 mod – EP2 receptor (human) modulation. EP2-expressing cells, cAMP HTRF FRET, PGE2 co-stimulation. induction, % at 25 µM. 260,000 compounds, 0.83% hits. AID 940;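 active = compounds whose cAMP rise, as percent of the full-agonist control response, exceeds 60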;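 note: rat C6 glioma line stably carrying human EP2 under a CMV promoter; the protocol text gives 20 µM as final concentration; 100% = response of wells given 1 µM PGE2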
# PGE2 EP2 inh – inhibitors of human EP2 prostaglandin E2 receptor. P43116. 260,000 compounds, 0.52% hits. C6 glioma cells expressing human EP2, cAMP TR-FRET; cells stimulated with saturating PGE2. inhibition, % at 25 µM;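 active = percent inhibition above 40 after rounding to a whole number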;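 note: rat C6 glioma host cells with rolipram phosphodiesterase inhibitor present; the protocol text gives 20 µM as final concentration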
# NPY-Y1 antag – NPY-Y1 (human) receptor antagonism | P25929 | HEK293-CNG Y1 cells, membrane potential fluorescence; NPY at EC95, then isoproterenol | inhibition, % at 3.6 µM | 200,000 compounds, 1% hits | AID 1040;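 active = inhibition above the campaign mean inhibition of all tested compounds plus 3 SD, cut at about 20% in these data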;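 note: 0% = DMSO wells given NPY plus isoproterenol and 100% = isoproterenol alone without NPY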
#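 Test system – HEK293 Y1/CNG channel cell line · Also added – NPY agonist 25 nM, then isoproterenol 1 µM plus Ro 20-1724 25 µM · Compound dosing – one concentration, 3.6 µM, in 0.4% DMSO · Schedule – compound incubation 1 h at room temperature, readout 45 min post-stimulation · Technique – fluorescence, membrane potential probe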
# NPY-Y2 PAM-ag – potentiates or activates human NPY-Y2 receptor. cells expressing NPY-Y2, potentiator/agonist read-out. 220,000 compounds, 0.45% hits. P49146. activation, % at 3.6 µM; in the data active = activation above about 27%;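 note: cells stimulated with NPY near EC25 plus isoproterenol at EC100; 0% = vehicle plus submaximal agonist and 100% = vehicle plus saturating agonist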
# * marks the source's active call; other numbers are inactive results; . = no result shown; ! = a repeat was not active.
SMILES,NPY-Y1 PAM-ag,NPY Y2 blocker,EP2 mod,PGE2 EP2 inh,NPY-Y1 antag,NPY-Y2 PAM-ag
COc1c(C(=O)NCc2noc(-c3ccccc3)n2)cnc2cc(Cl)ccc12,.,.,-77,5,.,.
Cc1ccc(-c2csc(N(CCCN(C)C)C(=O)c3ccco3)n2)cc1,-6,.,-2,3,9,-3
C[C@H]1[C@H](C)CC[C@@]2(C(=O)O)CC[C@@]3(C)C(=CC[C@H]4[C@]5(C)C[C@H](O)[C@@H](O)[C@@](C)(CO)[C@H]5[C@H](O)C[C@@]43C)[C@H]12,.,.,31,43*,.,.
CCc1nc2sc(C#N)c(N)c2c2c1CCCC2,-76,57*,54,6,49*,-20
Cc1ccc(-c2csc(N=C(N)N)n2)cc1,-4,.,-44,8,.,-7
CCN(CC)CCSc1nc(O)c(-c2ccccc2)c(=O)n1-c1ccccc1,-12,.,20,8,-2,-8
O=C(Nc1ccccn1)c1cccs1,-4,2,11,12,-2,13
CC(C)(C)NC(=O)Cn1nc2c3ccccc3nc(C3CC3)n2c1=O,.,.,9,.,.,.
C/C(=N/O)c1cc(C(C)(C)C)c(O)c(C(C)(C)C)c1,7,2,37,4,0,9
CCCCCCCCOC(=O)C[N+](C)(C)C/C=C(/C)Cl,20,2,-4,4,16,-13
CS(=O)(=O)N(CC(=O)N1CCOCC1)c1cccc2ccccc12,.,.,-17,5,.,.
CCOc1ccc(NC(=O)c2ccc(OC)cc2)cc1,15,3,15,9,-2,4
Cc1ccc(C2(C(=O)N[C@H](Cn3nc(-c4cccs4)ccc3=O)C(C)C)CC2)cc1,.,.,76*,5,.,.
CCc1ccc2c(c1)C(c1cccnc1)=NNC(c1ccc(OC)cc1)=N2,.,.,-13,10,.,.
Clc1ccc(C2=CC(c3cccs3)n3ncnc3N2)cc1 (configuration not stated),.,.,-90,8,.,.
C(=N\Nc1nc2ccccc2[nH]1)/c1c[nH]c2ccccc12,44*,0,-103,33,-6,34*
CCOc1ccccc1CN(Cc1ccco1)S(=O)(=O)c1ccc(-n2cnnn2)c(OC)c1,-11,18*,17,10,38*,-21
Cc1ccc(C(=O)Nc2cc(Cl)ccc2N2CCCCC2)s1,-54,13,62*,12,10,-23
O=C1C=CC(=O)N1c1cccc(-c2ccccc2)c1,2,.,-61,114*,.,0
CC(=O)Oc1cccc2ccc[n+](C)c12,.,.,0,8,.,.
S=C(NCc1ccccc1)Nc1cccc(Cl)c1,11,0,-57,6,-5,-4
N#CC1=C(N)Oc2n[nH]c(-c3ccccc3)c2C1c1ccsc1 (configuration not stated),-17,12,-63,8,36*,-26
COc1ccc(N/N=C(\C#N)C(=N)N2CCCCC2)cc1,22,.,-26,2,.,17
O=C(COc1ccccc1)NNC(=O)COc1ccc([N+](=O)[O-])cc1,1,.,-2,11,0,6
CC(=O)c1ccc(NC(=O)C2CC(=O)N(c3ccc(OC(C)C)cc3)C2)cc1 (configuration not stated),.,.,-37,3,.,.
SMILES,NPY-Y1 PAM-ag,NPY Y2 blocker,EP2 mod,PGE2 EP2 inh,NPY-Y1 antag,NPY-Y2 PAM-ag
Cc1cccc(OC(=O)Cn2c(C(F)(F)F)nc3ccccc32)c1,18,9,-16,.,6,-2
Cc1cc2c(s1)c1cnn(CC(=O)N3CCCC(C)C3)c(=O)c1n2C (configuration not stated),.,.,-29,.,.,.
Cc1c(Nc2nc(-c3ccccc3)cs2)c(=O)n(-c2ccccc2)n1C,59*,1,11,7,-1,78*
O=Nc1c(O)n(Cc2cccc(C(F)(F)F)c2)c2ccccc12,15,.,64*,6,1,0
FC(F)(F)c1cc(NC(=S)N2c3ccccc3-n3cccc3[C@H]2c2cccnc2)cc(C(F)(F)F)c1,.,.,-16,44*,.,.
CC1(C)CC(C(CCN(Cc2ccccc2)C(=O)c2ccco2)c2ccc(F)cc2)CCO1 (configuration not stated),-18,33*,42,2,29*,-4
Oc1ccc2ccccc2c1/C=C/c1ccc2c(Br)cc(Br)c(O)c2n1,.,.,4,42*,.,.
CCCOC(=O)c1ccc(NC(=O)c2ccccc2OC)cc1,-49,.,-24,1,21*,-35
O=C(c1ccccn1)N(Cc1ccco1)C1(C(=O)NC2CCCC2)CCCCC1,0,53*,20,6,34*,-7
CC(=O)c1ccc(NC(=O)Nc2ccc(NS(=O)(=O)c3ccc(C)cc3)cc2)cc1,45*,-9,-4,-3,-12,40*
O=C(Oc1cccc2cccnc12)c1cc2ccccc2o1,.,.,3,6,.,.
Cc1ccc(NC(=O)N2CCCCC2)cc1Cl,.,.,-40,5,.,.
COc1ccc(C(=O)CSc2nnc(-c3ccc(OC)c(OC)c3)o2)cc1,.,.,-170,59*,.,.
COc1ccc2c(c1O)C(=O)c1ccccc1C2=O,-19,.,-32,.,2,-21
CCCCC[C@H](O)/C=C/[C@H]1C=CC(=O)[C@@H]1C/C=C\CCCC(=O)O,-55,-2,103*,9,15,-9
CC(C)NCC(O)COC1C2CC3CC(C2)CC1C3 (configuration not stated),48*,.,2,3,-9,32*
CCc1cc2c(C)ccc(C)c2nc1SCC(=O)NNC(C)=O,.,.,16,13,.,.
O=C(c1cccs1)N1N=C(c2ccccc2)CC1c1ccccc1 (configuration not stated),-5,7,63*,6,1,-7
Cc1cccc(NC(=O)CSc2nc3sc4c(c3c(=O)[nH]2)CCCC4)c1C,.,.,-13,45*,.,.
S=c1nc(COc2ccccc2)[nH]c2ccccc12,.,.,66*,19,.,.
CCCn1c(SCC(=O)Nc2ccc(C)c(NC(=O)CC)c2)nc2c1c(=O)n(C)c(=O)n2C,.,.,1,9,.,.
CCN(CC)C(=O)c1cc2c(=O)oc3ccccc3c2s1,69*,3,-9,35,0,58*
COc1ccc(/C=C/C(=O)c2cc(O)ccc2O)cc1,.,.,-49,50*,.,.
OC(CN1CCC2(CC1)CC(O)c1ccc3ccccc3c1O2)c1ccc(Cl)cc1 (configuration not stated),.,.,-86,50*,.,.
